Laboratory results as given in PMC8153786 (ACS Omega, 2021).
Like-named read-outs stand apart in the source and are kept apart here.

What was measured:
mCCL2-WT [1] = target: T1, mCCL2-WT (Mus musculus, UniProt P10148); test: Flavonol fluorescence quenching titration of mCCL2-WT; assay type: binding, murine; details: for quenching constant (Kq) / number of binding sites: mCCL2-WT; for quenching constant (Kq): Stern–Volmer, 25 °C, 50 μM protein; for number of binding sites: double-logarithmic plot
T1 sequence (P10148 24-148): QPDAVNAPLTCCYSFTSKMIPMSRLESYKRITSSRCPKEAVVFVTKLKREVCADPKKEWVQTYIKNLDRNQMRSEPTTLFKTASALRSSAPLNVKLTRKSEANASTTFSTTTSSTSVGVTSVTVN
Method in brief: (§1)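 Each CCL2 variant (WT dimer or monomer, E. coli BL21(DE3)-expressed) was held at 50 μM and titrated with 10–100 μM flavonol from a 20 mM DMSO stock, at 25 °C. Trp W59 was excited at 295 nm and emission read at 300–450 nm, slits 5 nm. Buffer-only additions served as controls; runs in triplicate. Ksv and Kq came from Stern–Volmer analysis; Ka and n from a double-logarithmic plot, nonlinear regression and Scatchard analysis.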

hCCL2-WT = hCCL2-WT (Homo sapiens, UniProt P13500); test: Flavonol fluorescence quenching titration of hCCL2-WT; assay type: binding; details: for quenching constant (Kq) / number of binding sites: hCCL2-WT; for quenching constant (Kq): Stern–Volmer, 25 °C, 50 μM protein; for number of binding sites: double-logarithmic plot
Chain of hCCL2-WT (P13500 24-99): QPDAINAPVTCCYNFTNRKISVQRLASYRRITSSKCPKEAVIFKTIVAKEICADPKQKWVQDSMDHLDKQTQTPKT
Method in brief: as §1

mCCL2-M = mCCL2-M (Mus musculus, UniProt P10148, P31A); test: Flavonol fluorescence quenching titration of mCCL2 monomer; assay type: binding, murine; details: for quenching constant (Kq): Stern–Volmer, 50 μM protein
Chain of mCCL2-M (P10148 24-148 P31A): as the sequence (P10148 24-148) above, with P8A counted along it
Method in brief: as §1

hCCL2-M = hCCL2-M (Homo sapiens, UniProt P13500, P31A); test: Flavonol fluorescence quenching titration of hCCL2 monomer; assay type: binding; details: for quenching constant (Kq) / number of binding sites: hCCL2-M (monomer); for quenching constant (Kq): Stern–Volmer, 25 °C, 50 μM protein; for number of binding sites: double-logarithmic plot
Chain of hCCL2-M (P13500 24-99 P31A): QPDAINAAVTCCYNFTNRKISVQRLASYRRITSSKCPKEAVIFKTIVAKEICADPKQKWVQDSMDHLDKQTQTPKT
Method in brief: as §1

mCCL2-WT [2] = target: T1, mCCL2-WT; test: 1H–15N HSQC NMR titration, chemical shift perturbation; assay type: binding, murine; details: mCCL2-WT 100 μM, protein/flavonol 1:5, comparison among the three flavonols
Method in brief: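 15N-labelled WT murine protein, expressed in E. coli BL21(DE3), at 100 μM in 50 mM Na2HPO4/50 mM NaCl, pH 6.0. 1H–15N HSQC spectra recorded at 500 MHz and 25 °C. Flavonol from a 20 mM DMSO stock was added stepwise up to protein/ligand 1:5. Per-residue CSP was calculated from combined ΔδH and ΔδN.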

bovine serum albumin = details: BSA–flavonol interactions ref 69; cited from earlier work
canine distemper virus = details: comparison with morin ref 67; cited from earlier work
[3] = mCCL2-M (monomer), double-logarithmic plot

SMILES | Kd (mCCL2-WT [1]) [µM] | quenching constant (Kq) (mCCL2-WT [1]) | number of binding sites (mCCL2-WT [1]) | Kd (hCCL2-WT) [µM] | quenching constant (Kq) (hCCL2-WT) | number of binding sites (hCCL2-WT) | Kd (mCCL2-M) [µM] | quenching constant (Kq) (mCCL2-M; mCCL2-M (monomer), 25 °C) | Kd (hCCL2-M) [µM] | quenching constant (Kq) (hCCL2-M) | number of binding sites (hCCL2-M) | perturbation of resonances in CSP maps (mCCL2-WT [2]) | binding constants (Ka) (bovine serum albumin) [L/mol] | Kd (mCCL2-M; dissociation constant (Kd), mCCL2-M (monomer), double-logarithmic plot, 25 °C) [µM] | number of binding sites (mCCL2-M; [3]) | inhibitory activity (canine distemper virus)
O=c1c(O)c(-c2ccc(O)cc2)oc2cc(O)cc(O)c12 [kaempferol, 3,5,7-trihydroxy-2-(4-hydroxyphenyl)chromen-4-one] | 24 ± 6 | 5.0 × 10^12 m^–1 s^–1 | 1.1 ± 0.2 | 26 ± 5 | 5.2 × 10^12 m^–1 s^–1 | 1.1 ± 0.1 | 26 ± 5 | 5.1 × 10^12 m^–1 s^–1 | 25 ± 4 | 5.3 × 10^12 m^–1 s^–1 | 1.1 ± 0.1 | the least | 2.57e+06 |  |  | 
O=c1c(O)c(-c2cc(O)c(O)c(O)c2)oc2cc(O)cc(O)c12 [myricetin, 3,5,7-trihydroxy-2-(3,4,5-trihydroxyphenyl)chromen-4-one] | 0.42 ± 0.03 | 6.1 × 10^12 m^–1 s^–1 | 1.1 ± 0.2 | 0.38 ± 0.04 | 5.8 × 10^12 m^–1 s^–1 | 1.3 ± 0.2 |  | 6.3 × 10^12 m^–1 s^–1 | 0.43 ± 0.02 | 6.2 × 10^12 m^–1 s^–1 | 1.2 ± 0.2 | largest perturbation of resonances | 4.9e+08 | 0.4 ± 0.03 | 1.2 ± 0.1 | 
O=c1c(O)c(-c2ccccc2)oc2cc(O)cc(O)c12 [galangin, reference compound] |  |  |  |  |  |  |  |  |  |  |  |  | 643000 |  |  | 
O=c1c(O)c(-c2ccc(O)c(O)c2)oc2cc(O)cc(O)c12 [quercetin, 2-(3,4-dihydroxyphenyl)-3,5,7-trihydroxychromen-4-one] | 3.9 ± 0.5 | 4.3 × 10^12 m^–1 s^–1 | 1.2 ± 0.2 | 3.5 ± 0.7 | 4.2 × 10^12 m^–1 s^–1 | 1.1 ± 0.1 | 3.7 ± 0.4 | 5.7 × 10^12 m^–1 s^–1 | 3.6 ± 0.5 | 5.4 × 10^12 m^–1 s^–1 | 1.2 ± 0.1 |  | 3.65e+07 |  | 1.1 ± 0.2 | higher inhibitory activity than morin
